# Results taken from ChEMBL document CHEMBL4513216, “Probing the Open Global Health Chemical Diversity Library for Multistage-Active Starting Points for Next-Generation Antimalarials” (ACS Infect Dis, 2020).
# Assay: Toxicity liver stage against HepG2, at 10uM
# Type: cell-based
# Set-up: test concentration 10 uM, cell line HepG2-A16-CD81EGFP
# Conditions: human, HepG2-A16-CD81EGFP cells; read-out: INHIBITION
# Outline: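 Uninfected HepG2-A16-CD81EGFP cells, 3 × 10^3 per well, 1536-well, plated on prespotted compound at 10 μM final, parasite-free screening media added to match infected plates; puromycin 10 μM positive, DMSO 0.5% negative; run in parallel with 48 h PbLuc assay at 37 °C, 5% CO2; viability by CellTiter-Glo luminescence, normalized to controls.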
row,SMILES,cytotoxicity at 10 µM [%]
1,O=C(CCn1cccn1)NCCOc1cccc(Cl)c1,-2.48
2,c1cc(-c2c[nH]c([C@@H]3COCCN3Cc3ncc[nH]3)n2)ccn1,4.99
3,COCCNC(=O)c1ccc2c(=O)n3c(nc2c1)CCCC3,10
4,O=C1CSC(c2ccc(Cl)cc2Cl)c2c(n(C3CCOCC3)[nH]c2=O)N1 (configuration not stated),-7.92
5,N#Cc1cccnc1OC1CCN(S(=O)(=O)c2c(F)cccc2F)CC1,5.45
6,CS(=O)(=O)CC(=O)NCC1OCCc2cn(CC3CC3)nc21 (configuration not stated),3.45
7,COCCC(=O)N1CCCC2(CCC(=O)N2CCOC)CC1 (configuration not stated),2.52
8,CCOc1ccc(N2CCCN=C2NC(=O)c2cccc(OC)c2)cc1,5.2
9,CCn1cc(CNC(=O)CCn2ncc3c(Cl)cccc32)cn1,10.9
10,CCN(CC)C(=O)c1nnsc1-c1ccc(C)cc1,3.14
11,Cc1nn(C)c(C)c1S(=O)(=O)N(C)Cc1nn(C)c(Cl)c1Cl,-3.78
12,CS(=O)(=O)N1CC2(CCCN(CC3CC3)C2)Cc2ccccc21 (configuration not stated),2.85
13,COCc1ccc(CNc2cnn(C(C)(C)C)c(=O)c2Cl)cc1,60.9
14,O=C1OCCN1CCSc1nnnn1C1CCOCC1,-48.4
15,Cc1n[nH]cc1CNC(=O)CCCc1cccs1,-52.3
16,OCCOc1cc(F)ccc1NCc1cccc(F)c1F,-6.14
17,O=C1CC[C@H](C(=O)N(CCc2ccccc2)C2CCOC2)N1 (some centres not stated),1.15
18,CN(Cc1nnc2ccccn12)C(=O)CCC1CCCC1,-2.94
19,CN(Cc1ccsc1)C(=O)CNC(=O)N1CCc2ccccc2C1,-2.9
20,CNC(=O)Cc1ccccc1NC(=O)N[C@H]1c2ccccc2C[C@H]1O,-36.1
21,CCC(CNC(=O)Cc1cc(C)on1)Oc1cccc(F)c1 (configuration not stated),-48.2

row,SMILES,cytotoxicity at 10 µM [%]
1,CCSCCC(C)N(C)C(=O)c1cc(C)no1 (configuration not stated),-9.99
2,CNS(=O)(=O)c1cccc(C(C)NCc2ccco2)c1 (configuration not stated),4.61
3,Nc1ccnc(CNc2cc(F)ccc2OCC2CCCO2)n1 (configuration not stated),17.4
4,NS(=O)(=O)N1CCc2ccc(NC(=O)Cc3ccccc3F)cc21,1.17
5,OC1CCCN(Cc2ccc(F)c3cccnc23)C1 (configuration not stated),4.75
6,Cc1nc(N2CCCC(N3CCCC3)C2)c2cnn(C)c2n1 (configuration not stated),-4.07
7,CC(C)CCNC(=O)c1ccc(Cl)c(NS(C)(=O)=O)c1,2.2
8,CN(C)C(=O)c1cccc(C[S+]([O-])CC(=O)NC2CCCC2)c1 (configuration not stated),5.79
9,CC(=O)N1CCCc2ccc(S(=O)(=O)N3CCCCC3C)cc21 (configuration not stated),-15.1
10,Cc1cc(CCC(=O)NCc2ncc[nH]2)ccc1Br,-18.1
11,CC(C)c1nsc(N2CCC(OCCN3CCOCC3)CC2)n1,-14.2
12,Cc1ccnc(NC(=O)C2CCN(CCCc3cn[nH]c3)CC2)c1,-49
13,CCNC(=O)N(C)Cc1ccc(SC)c(OC)c1,-13.1
14,CN(C)C(=O)[C@H]1CCS(=O)(=O)[C@@H]2CN(c3ncc(F)cn3)C[C@H]12,-100
15,O=S(=O)(C1CC1)N1CCC2(CN(c3ncccn3)C2)C1,-98.4
16,Cc1ccc(CN2Cc3cnn(C)c3C(COCC3CC3)C2)o1 (configuration not stated),-78.5
17,O=C1[C@@H]2CCN(Cc3ccoc3)C[C@@H]2OCCN1c1cccnc1,-74.6
18,Fc1cccc(-c2nnn3c2COC(CNc2ncccn2)C3)c1 (configuration not stated),-65.3
19,OC[C@H]1CCCN1c1nccc(-c2c[nH]nc2C2CCCCC2)n1,-2.5
20,Cc1ccc(OCCN(C)Cc2nccn2C)c(C)c1,5.51
21,O=C1NCCN(C(=O)c2cn3ccsc3n2)C1Cc1ccccc1 (configuration not stated),-9.51

row,SMILES,cytotoxicity at 10 µM [%]
1,COc1ccc(-c2nccn2CCN2CCCCC2)c(OC)c1OC,4.74
2,CCc1nc(C)c(-c2nccn2CC2CC(=O)N(CC)C2)[nH]1 (configuration not stated),0.361
3,CCc1cc(C(=O)N[C@H]2CN(CCS(C)(=O)=O)C[C@@H]2C2CC2)[nH]n1,3.91
4,CC(C)c1cc(N[C@H](C(N)=O)C(C)C)n2nccc2n1,-1.56
5,O=C1O[C@@H]2CN(Cc3cc4ccccc4o3)C[C@@H]2N1Cc1ccccn1,5.16
6,Cc1cnccc1CN(C)C(=O)c1ccc(Cn2cnnn2)cc1,8.15
7,COc1cc(C)c(-c2ccc(F)c3c2OC(CN)C3)cc1C (configuration not stated),20.3
8,Cc1ccccc1C(CNC(=O)CSc1nnc(N)s1)N(C)C (configuration not stated),12
9,C[C@@H]1CN(C(=O)CCN2CCOCC2)CC[C@]1(C)O,-0.51
10,CN(Cc1csc(-c2cccs2)n1)C(=O)CN1CCOC1=O,-0.811
11,CNC(=O)[C@@H]1C[C@@H](NC(=O)CSc2ccccc2)CN1C1CCOCC1,2.14
12,O=C1CC(NS(=O)(=O)NCc2ccccc2)CN1c1ccccc1Cl (configuration not stated),-5.68
13,COC(=O)c1ccc(N2CCN(C(=O)c3ccn(C)c(=O)c3)CC2)cc1,2.7
14,COCc1ncc(CN2CCC3(CCC(=O)N(CC(C)O)C3)CC2)cn1 (configuration not stated),-123
15,Cc1cnc(NC(C)Cc2cccnc2)nc1N(C)C (configuration not stated),-4.03
16,C[C@@H]1CN(CC(C)(C)N2CCOCC2)C[C@@]1(O)C1CC1,2.93
17,CC(=O)NCc1nnc2n1CCN(c1nc(C)nc3sccc13)CC2,15.5
18,c1cc(-c2cnccn2)cc(-c2ccn(CCN3CCCC3)n2)c1,-11.5
19,Clc1ccccc1C1(c2ccnc(-c3ccncc3)n2)CCNCC1,-8.16
20,CN1CC(c2ccccc2)CC12CCN(C(=O)c1c(Cl)cnn1C)CC2 (configuration not stated),-17
21,c1ccc2nc(CN3CCCC3c3noc(C4CC4)n3)ccc2c1 (configuration not stated),-5.48

row,SMILES,cytotoxicity at 10 µM [%]
1,COc1ccc(C2CCCN2C(=O)NCCCn2ccnc2)cc1 (configuration not stated),-13.4
2,OCCn1cc(CN2CCN(CCOCC(F)(F)F)CC2)cn1,-10.7
3,COCCCN1CCCN(C(C)c2nc(C3CC3)no2)CC1 (configuration not stated),-8.77
4,CC(C)c1ccc(O)c(C(=O)N2CCN(Cc3cscn3)CC2)c1,-3.24
5,Cc1cc(C)c(OCC(=O)NS(=O)(=O)c2c(C)noc2C)c(C)c1,-6.64
6,c1ccc(-n2ccnc2)c(CNCC2CNc3ccnn3C2)c1 (configuration not stated),-8.11
7,O=C(NCCc1coc(-c2ccc(F)cc2)n1)NC1CCC(O)CC1 (configuration not stated),7.96
8,Cc1sc2c(C3CCNCC3)nc(Nc3cccc(F)c3)n2c1C,-0.775
9,Fc1ccc(OCCCNC2=NCCN2)cc1,5.08
10,CCCOc1ccccc1CN[C@@H]1CCC[C@H]1Cc1cc(C)no1,-6.86
11,Cc1cc2c(=O)n3c(nc2s1)CCN(Cc1[nH]cnc1C)CC3,-9.9
12,CN1CCN(C2COC3(CCN(Cc4ccc(F)cc4)CC3)C2)CC1 (configuration not stated),-97.4
13,CC1c2ncc(Cn3cccn3)n2CCN1Cc1ccc(F)cc1 (configuration not stated),-107
14,CCN1CCOCC12CCN(c1nccs1)CC2,-107
15,CCO[C@@H]1CC[C@H]2[C@H]1OCCN2CC1CCC1,11.2
16,CN1CCO[C@H]2CN(C(=O)c3ccoc3)C[C@H]21,-80.6
17,O=C(NC1CCCC1)[C@@H]1C[C@@H]2CCN(Cc3ccoc3)C[C@H]2O1,-110
18,COCCN1C(=O)C[C@H]2[C@H]1CCN2Cc1ccccc1,-71.5
19,O=C(NCCc1cccs1)[C@]12COC[C@H]1CN(Cc1ccncc1)C2,-114
